In ChEMBL document CHEMBL1126688, “Interphenylene 7-oxabicyclo[2.2.1]heptane oxazoles. Highly potent, selective, and long-acting thromboxane A2 receptor antagonists” (J Med Chem, 1993):

What was measured:
Thromboxane A2 receptor = molecular target: T1, Thromboxane A2 receptor (Homo sapiens, UniProt P21731); experiment: Inhibitory binding activity against TXA2 receptor in human platelet membrane, using [3H]-SQ 29548 as the radioligand
T1 sequence (P21731 whole entry): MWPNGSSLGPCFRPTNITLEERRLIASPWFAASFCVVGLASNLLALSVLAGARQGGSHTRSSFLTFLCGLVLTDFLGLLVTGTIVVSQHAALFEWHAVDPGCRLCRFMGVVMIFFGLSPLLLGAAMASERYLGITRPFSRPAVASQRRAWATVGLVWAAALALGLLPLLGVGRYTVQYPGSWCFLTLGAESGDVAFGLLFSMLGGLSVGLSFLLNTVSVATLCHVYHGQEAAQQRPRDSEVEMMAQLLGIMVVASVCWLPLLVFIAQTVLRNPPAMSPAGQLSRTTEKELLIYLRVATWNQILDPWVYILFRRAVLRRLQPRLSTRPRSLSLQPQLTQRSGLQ
Summary of the method: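 Competition binding of [3H]-SQ 29,548 to TxA2 receptors in human platelet membranes, measured as inhibition of specific binding. Kd (inhibition constant) was calculated from each compound's I50 value. A slope factor is also reported.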

Mus musculus [1] = experiment: In vivo duration of action required to prevent death in mice, after iv administration of U-46619 (2 mg/kg) at 10 mg/kg po administration of compound
Homo sapiens [2] = species: Homo sapiens; experiment: Inhibitory activity against platelet aggregation, induced by arachidonic acid in human platelet rich plasma; type: functional; details: read-out: I50
Summary of the method: (§1)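 Human platelet-rich plasma. Aggregation was induced by exogenous arachidonic acid or by the TxA2 mimetic U-46,619, each at a single fixed agonist level. I50 was taken as the antagonist concentration giving 50% inhibition of aggregation.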

Mus musculus [3] = experiment: In vivo duration of action required to prevent death in mice, after i.v. administration of U-46619 (2 mg/kg) at 0.2 mg/kg p.o.; details: po
[4] = Partition coefficient (logP); type: physicochemical; details: octanol/water
Summary of the method: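 log P came from reversed-phase TLC Rm values on C18 plates. Eluent was acetone in 0.5 M aqueous KBr, buffered with 0.25 N triethylammonium phosphate to pH 7.3. Values were converted with a calibration curve built from shake-flask partition coefficients (pH 7.0) of seven oxabicycloheptane compounds spanning a range of lipophilicities.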

Homo sapiens [5] = species: Homo sapiens; experiment: Inhibitory activity against platelet aggregation, induced by U-46619 in human platelet rich plasma; type: functional; details: read-out: I50; summary of the method: as §1

## O=C(O)CCc1ccccc1CC1C2CCC(O2)C1c1nc(C(=O)NCCc2ccc(Cl)cc2)co1 (stereo unspecified)
Thromboxane A2 receptor
  Kd: 1.3 nM
Mus musculus [1]
  T50: 38.7 h
Homo sapiens [2]
  IC50: 4 nM
Mus musculus [3]
  T50: 22.7 h
[4]
  logP: 1.55
Homo sapiens [5]
  IC50: 14 nM
